Assay outcomes as filed in PubChem BioAssay.
Shown is part of a subset that was picked to be rich in hits.
Ecoli tolC: growth inhibitors of E. coli BW25113 tolC mutant. OD615. 65,000 compounds, 2.2% hits. growth inhibition, % at 10 µM (by protocol);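 active means growth inhibition at or above a cutoff equal to the mean over every tested compound plus 3 SD, cut at about 60% in these data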;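 further: growth measured after 20 h incubation at 37 °C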
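Test system – E. coli BW25113 ΔtolC::kan, tolC deletion mutant strain · Detection – OD at 615 nm · Buffer or medium – LB with kanamycin 50 µg/mL · Times – 20 h compound exposure of bacteria at 37 °C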
HePTP inh: human HePTP phosphatase inhibition. recombinant HePTP phosphatase activity, OD absorbance. inhibition, % at 20 µM. 110,000 compounds, 0.64% hits; in the data active means inhibition above about 50%;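 further: plate controls were vehicle for no effect and reference inhibitor for full effect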
MKP-1 inh: human dual specificity phosphatase 1 inhibition. inhibition, %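 (compounds tested at a single concentration somewhere between 10 and 100 µM)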. P28562. 65,000 compounds, 0.15% hits. recombinant MKP-1, OMFP hydrolysis fluorescence. AID 374;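 active means inhibition above about 50%, limit read from the data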;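 further: 0% = DMSO max control wells and 100% = wells with enzyme stopped by NaOH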
Target sequence (P28562 whole entry, looked up): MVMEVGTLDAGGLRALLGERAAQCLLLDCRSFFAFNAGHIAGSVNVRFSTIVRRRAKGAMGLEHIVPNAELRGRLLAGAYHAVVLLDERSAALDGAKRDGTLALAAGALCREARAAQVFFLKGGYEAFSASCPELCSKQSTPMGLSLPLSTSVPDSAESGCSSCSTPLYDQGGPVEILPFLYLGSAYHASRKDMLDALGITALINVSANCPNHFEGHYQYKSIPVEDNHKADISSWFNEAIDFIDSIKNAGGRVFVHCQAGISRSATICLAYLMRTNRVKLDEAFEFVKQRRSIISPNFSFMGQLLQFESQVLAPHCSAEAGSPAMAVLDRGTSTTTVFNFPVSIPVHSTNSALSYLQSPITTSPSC
Ecoli WT expand: blocks growth of wild type E. coli BW25113 | OD600 absorbance | growth inhibition, % at 100 µM | 98,000 compounds, 0.15% hits | AID 710;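 active means growth inhibition above about 50% at one test dose, limit read from the data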;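 further: growth measured after 20 h incubation at 37 °C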
Cdc25B inh: inhibitors of human Cdc25B phosphatase. inhibition, %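 (compounds tested at 10 µM final in the well)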. AID 368. 65,000 compounds, 0.1% hits. P30305. recombinant Cdc25B, OMFP fluorescence Ex485/Em525; in the data active means inhibition above about 50%
MMP-13 inhibitor: MMP13 (human) collagenase inhibition | MMP-13 fTHP FRET cleavage, Mca fluorescence | AID 570 | 65,000 compounds, 0.07% hits | inhibition, % at 4 µM;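 active means inhibition above the mean of compound-free control plate wells plus 3 SD, cut at about 14% in these data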;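 further: 0% = DMSO wells and 100% = wells with reference MMP-13 inhibitor after basal subtraction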
An asterisk follows results filed as active; / = no result shown.

SMILES	Ecoli tolC	HePTP inh	MKP-1 inh	Ecoli WT expand	Cdc25B inh	MMP-13 inhibitor
O=[N+]([O-])c1ccc(N2CCCC2)c(C(F)(F)F)c1	/	8	/	/	/	/
CCCCOC(=O)c1cccc(NC(=O)c2ccc(OC)cc2)c1	/	104*	/	/	/	/
CCc1cc(-c2[nH]ncc2-c2ccc3c(c2)OCO3)c(O)cc1O	100*	-6	15	/	12	-5
O=C(c1cccc(F)c1)N1CCN(C(=O)c2cc(-c3ccc(Cl)cc3Cl)on2)CC1	64*	6	9	-14	2	3
CCc1nc(N(CC)CC)c2oc3ccccc3c2n1	34	7	8	10	-7	1
Cc1ccc(NC(=O)c2cc(Br)ccc2Cl)c([N+](=O)[O-])c1	/	6	/	/	/	/
CCn1c2ccccc2c2cc(NC(=O)c3ccco3)ccc21	87*	2	12	-6	-7	-1
Cc1noc(C)c1S(=O)(=O)N(CCc1ccccc1)Cc1ccccc1	63*	1	-22	-1	-23	0
O=C1NN(c2ccc(Cl)cc2)C(=O)/C1=C\c1ccc(-c2cccc(C(=O)O)c2)o1	/	103*	/	/	/	/
O=C(Nc1cc(Oc2cccnc2)cc([N+](=O)[O-])c1)c1cc2nc(-c3ccco3)cc(C(F)(F)F)n2n1	/	-9	/	/	/	/
CCOC(=O)c1ccc(Oc2nc(NC(C)(C)C)nc(N(C)C)n2)cc1	66*	-2	18	-12	-6	-1
COC(=O)c1[nH]c2ccccc2c1NC(=O)CN1CCN(c2cccc(OC)c2)C(C)C1 (centres undefined)	77*	4	9	-28	5	-10
Cc1cc(C)c(C#N)c(N2CCCC2)n1	6	-2	18	7	-9	-15
COc1ccc(F)cc1CN1CCN(c2cc(C)nc3c4c(C)cc(C)nc4nn23)CC1	52	13	19	2	-18	-345
O=C(Nc1cc(C(F)(F)F)cc(C(F)(F)F)c1)c1ccc([N+](=O)[O-])cc1Cl	/	-11	/	/	/	/
Cc1ccc(NC(=O)COC(=O)c2ccc3c(c2)NC(=O)C2CCCN32)cc1C (centres undefined)	35	1	54*	-4	7	-10
O=C(c1ccc([N+](=O)[O-])cc1)N1CCN(c2nc(-c3ccccc3)c3cc(Cl)ccc3n2)CC1	/	5	/	/	/	/
CC(=O)C(Sc1ccc([N+](=O)[O-])cc1)C(C)=O	/	-9	/	/	/	/
CCCCCc1c(C)nc(Nc2ccccc2)[nH]c1=O	75*	-12	11	1	-1	3
O=C(Nc1ccc(CN2CCCCC2)cc1)c1ccc2c(c1)OCO2	-12	-9	-4	-1	-13	4
N#Cc1nc(COc2ccc(Cl)cc2)oc1N1CCCCCC1	66*	4	2	-1	-4	5
COc1ccccc1N1C(=O)/C(=C/c2cccc(Cl)c2)SC1=S	/	8	/	/	/	/
Cc1ccc2[nH]c3c(c2c1)CCc1cn[nH]c1-3	100*	0	14	39	5	3
C#CCSc1nnc(-c2cccc3ccccc23)o1	97*	2	2	/	10	-7
CN(Cc1ccccc1)C(=O)CSc1nc2ccccc2c(=O)n1Cc1ccco1	67*	6	20	-30	-6	-6
SMILES	Ecoli tolC	HePTP inh	MKP-1 inh	Ecoli WT expand	Cdc25B inh	MMP-13 inhibitor
Fc1cccc(Cl)c1Cn1nnc(-c2ccc3c(c2)OCO3)n1	63*	2	7	-8	-3	0
N#CCCn1c2ccccc2c2nc3ccccc3nc21	19	6	7	-11	3	4
c1ccc(CCc2ccccc2-c2nc(-c3cccnc3)no2)cc1	73*	-10	10	-12	-37	0
O=C(c1ccc(COc2ccccc2Br)cc1)N1CCCCC1	/	/	/	-3	/	/
COc1cccc(-c2cc(C(F)(F)F)nc(N3CCC(C)CC3)n2)c1	2	-8	3	-3	-7	7
O=C(OCCN1CCCCC1)c1ccc(O)cc1	-11	4	8	-3	-4	-2
CC1=C(C(=O)Nc2ccccc2)C(c2ccccc2F)NC(=O)N1 (centres undefined)	/	8	/	/	/	/
CCn1cc(Br)c(C(=O)Nc2ccc(OC)cc2)n1	5	5	0	16	-5	2
Cc1ccc(N=C2NC(=O)/C(=C/c3cccc(O)c3)S2)cc1Cl	/	60*	/	/	/	/
O=[N+]([O-])c1ccc(CSc2nc3ccccc3o2)cc1	/	/	/	3	/	/
Oc1oc(-c2ccccc2)cc1N=Nc1ccccc1	/	11	/	/	/	/
O=C(Cn1cnc2c(oc3ccccc32)c1=O)N1CCCc2ccccc21	6	-3	11	2	2	3
Cc1ccc(-n2c(C)cc(/C=C3\NC(=S)NC3=O)c2C)cc1C	/	5	/	/	/	/
COc1ccc2c(c1)C1C=CCC1C(C(=O)O)N2 (centres undefined)	/	102*	/	/	/	/
CCCCCc1cc(O)c2c(C)cc(=O)oc2c1	86*	3	4	-3	-4	5
CCc1cccc(NC(=O)Cc2ccccc2)c1	/	102*	/	/	/	/
Cc1cc2c(=O)[nH]cnc2s1	/	/	/	-4	/	/
CCCCn1c(NC(C)=O)c(C#N)c2nc3ccccc3nc21	26	10	-4	0	6	-143
CCOC(=O)Cc1c(C)nc2c(-c3cccc(Br)c3)c[nH]n2c1=O	100*	-10	36	12	8	-23
O=C1NC(=S)S/C1=C/c1cc(I)c(O)c(I)c1	/	101*	/	/	/	/
O=C(COc1ccc2c3c(c(=O)oc2c1)CCC3)c1ccc(-c2ccccc2)cc1	/	8	/	/	/	/
Brc1ccc(/C=N/c2ncn[nH]2)cc1	/	-13	/	/	/	/
N#C/C(=C\C1CC=CCC1)c1nc2ccccc2[nH]1 (centres undefined)	64*	0	-9	-7	-1	-36
c1ccc(-c2c(-c3ccccc3)n(Cc3ccco3)c3ncnc(NCCCn4ccnc4)c23)cc1	/	/	/	13	/	/
CC(NC(=O)c1ccc2c(c1)OCO2)C1CCCO1 (centres undefined)	-13	8	56*	2	-16	-1
SMILES	Ecoli tolC	HePTP inh	MKP-1 inh	Ecoli WT expand	Cdc25B inh	MMP-13 inhibitor
O=C(CCNc1ccc(F)c(Cl)c1)c1ccco1	8	6	13	19	0	-10
CC1CCc2c(C(=O)Oc3cccc(-n4cnnn4)c3)csc2C1 (centres undefined)	69*	-1	12	-19	-6	7
O=C(O)c1ccc2c(c1)C1C=CCC1C(c1cccc([N+](=O)[O-])c1)N2 (centres undefined)	/	102*	/	/	/	/
COc1ccc(/C(N)=N/OC(=O)COc2ccc(C(C)(C)C)cc2)cc1	/	-2	/	/	/	/
Cc1ccc(S(=O)(=O)c2nc(Nc3nccs3)sc2Cl)cc1	98*	3	10	-5	3	0
O=S(=O)(c1ccccc1)c1nc(-c2ccco2)oc1N1CCCCCC1	82*	-3	0	-10	-9	4
c1ccc(-c2noc(-c3cccc4ccccc34)n2)cc1	70*	-11	-18	2	-17	-9
